Legend:
MDA-MB-231 cells = details: CIA; ref Yu and Machesky, 2012; cited from earlier work
[1] = test system: BM collagen IV / MDA-MB-231 cells; assay: Native peritoneal basement membrane; format: cell-based, mouse (C57BL/6) BM; details: 3 d culture; GM6001 at 5 µM
Procedure, shortened: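 Native basement membrane was made by stripping mesothelial cells from C57BL/6 mouse mesentery (1 N ammonium hydroxide) and mounting it on 6.5-mm Transwells. 5 × 10^4 MDA-MB-231 cells were seeded on top in DME/10% FBS, with medium below, and cultured 3 d. Samples were fixed in 4% formaldehyde, then stained on both sides for collagen IV (antibody 1:200), phalloidin and DAPI, and imaged by confocal. Read-out was total remaining collagen IV fluorescence; ≥3 independent experiments in duplicate.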

[2] = test system: GFP-actin in MDA-MB-231 cells; assay: FRAP of GFP-actin in invasive pseudopods; format: cell-based; details: 2 µM LatA, invasive pseudopod, FRAP 90 s
[3] = test system: mCherry-MT1-MMP in MDA-MB-231 cells; assay: FRAP of mCherry-MT1-MMP at plasma membrane of cells in CIA; format: cell-based; details: invasive pseudopods in Matrigel (CIA); LatA at 2 µM
Procedure, shortened: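 mCherry-MT1-MMP expressed in MDA-MB-231 cells by nucleofection; cells kept at 37°C, 5% CO2. Photobleaching was done on the plasma membrane of invasive pseudopods in Matrigel and compared with other cell-surface regions, such as the membrane next to the nucleus. Fluorescence recovery gave MT1-MMP mobility.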

[4] = biological target: actin (F-actin) in invasive pseudopods of MDA-MB-231 cells (human (endogenous in MDA-MB-231)) (UniProt P60709); assay: FRET or BRET

## CNC(=O)[C@H](Cc1c[nH]c2ccccc12)NC(=O)[C@@H](CC(=O)NO)CC(C)C [GM6001]
MDA-MB-231 cells
  reduction of migration speed: 30–50%
[1]
  degradation and remodeling of BM collagen IV: significantly blocked

## C/C1=C/C(=O)O[C@@H]2C[C@@H](CC[C@H](C)/C=C\C=C\CC1)O[C@@](O)([C@@H]1CSC(=O)N1)C2 [Latrunculin A]
[2]
  GFP-actin exchange: GFP-actin exchanged much faster
[3]
  mobility of MT1-MMP in pseudopods: mCherry-MT1-MMP became more mobile

## MT1-MMP-GFP (from UniProt P50281 112-582) (natural protein)
[4]
  donor fluorescence lifetime with acceptor (FLIM-FRET): 2.25 ns
  shift in the donor fluorescence lifetime (FLIM-FRET): 150 ps
